In paper PMC7066653 (ACS Omega, 2020):
Converted amounts (≈) assume the structure as drawn.

Columns and labels:
[1] = tested on: focal cerebral ischemia-reperfusion injury (MCAO); parameters: species or system Sprague-Dawley rats; conditions: rat, in vivo
[2] = tested on: focal cerebral ischemia-reperfusion injury (MCAO); assay: Neurological deficit; format: in vivo, Sprague-Dawley rats; conditions: edaravone 6 mg/kg iv, single dose, P = 0.4298
[3] = Aqueous solubility of ATXP and ATX at 25 °C, by HPLC; format: physicochemical; conditions: for solubility at 1 h: 25 °C, thermodynamic from solid
Procedure, shortened: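 Excess solid was added to 1 mL of ultrapure water, 0.9% NaCl (pH 7.4) or PBS (pH 7.4) and held at 25 °C. Samples were taken at 1, 24 and 48 h, filtered (0.22 μm) and quantified by HPLC (C18; 75% methanol/water with 1% TFA; 1 mL/min; 350 nm). Experiments were repeated three times and reported as mean ± SD.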

[4] = 9 (b3); cited from earlier work

With CC1=NN(c2ccccc2)C(=O)C1 [edaravone] the “infarct volume vs vehicle” value [1] was “significant reductions in infarct volume”, the “neurological deficit score, 24 h vs 0 h after reperfusion” value [2] was “did not exhibit increased neurological scores” and the “solubility in saline, in words” value ([3]; saline (0.9%)) was “freely soluble”.
In the case of COc1ccc(-c2cc(=S)ss2)cc1 [ATT, Anethol trithione], the water solubility [4] is given as 0.38 µg/mL (≈ 1.58 µM).
In the case of Oc1ccc(-c2cc(=S)ss2)cc1 [ATX, 5-(4-hydroxyphenyl)-3H-1,2-dithiole3-thione], the solubility at 1 h ([3]; 0.9% NaCl solution, pH 7.4, saline or isotonic) is reported as less than 0.8 µg/mL, the solubility at 1 h ([3]; PBS, pH 7.4, aqueous buffer) is reported as less than 0.8 µg/mL and the solubility at 1 h ([3]; ultrapure water, water) is reported as 0.8 ± 0.02 µg/mL (≈ 3.53 µM).
